Holding throughout (type): functional
The test system of experiment [1] is Mythimna separata. Put plainly: Insecticidal activity against fourth-instar larval stage of Mythimna separata (Oriental armyworm) in compound pretreated Zea mays L. Tangyu 10 leaves assessed as mortality at 5 mg/l at 25 +/-1 degC after 2 days. The method, boiled down:
(§1)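 Greenhouse-reared fourth-instar oriental armyworm larvae. Corn (Tangyu 10) leaves laid on moist filter paper in Petri dishes, sprayed with test solution (200 mg/L solution diluted in distilled water), then air-dried. Ten larvae per dish. Held at 25 ± 1 °C; mortality scored dead/alive 2 days post-treatment. Triplicate treatments, Abbott-corrected, 0–100 scale.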

Experiment [2] deals with Mythimna separata. Put plainly: Insecticidal activity against fourth-instar larval stage of Mythimna separata (Oriental armyworm) in compound pretreated Zea mays L. Tangyu 10 leaves assessed as mortality at 10 mg/l at 25 +/-1 degC after 2 days. A digest of the protocol:
as §1

The test system of experiment [3] is Mythimna separata. Put plainly: Insecticidal activity against fourth-instar larval stage of Mythimna separata (Oriental armyworm) in compound pretreated Zea mays L. Tangyu 10 leaves assessed as mortality at 20 mg/l at 25 +/-1 degC after 2 days. The method, boiled down: as §1
The test system of experiment [4] is Mythimna separata. Put plainly: Insecticidal activity against fourth-instar larval stage of Mythimna separata (Oriental armyworm) in compound pretreated Zea mays L. Tangyu 10 leaves assessed as mortality at 50 mg/l at 25 +/-1 degC after 2 days. A digest of the protocol:
as §1

For experiment [5], the system named is Mythimna separata. Put plainly: Insecticidal activity against fourth-instar larval stage of Mythimna separata (Oriental armyworm) in compound pretreated Zea mays L. Tangyu 10 leaves assessed as mortality at 100 mg/l at 25 +/-1 degC after 2 days. A digest of the protocol:
as §1

In experiment [6] the test system is Mythimna separata. Put plainly: Insecticidal activity against fourth-instar larval stage of Mythimna separata (Oriental armyworm) in compound pretreated Zea mays L. Tangyu 10 leaves assessed as mortality at 200 mg/l at 25 +/-1 degC after 2 days. A digest of the protocol: as §1
The subject of experiment [7] is Plutella xylostella. Put plainly: Insecticidal activity against second-instar larval stage of Plutella xylostella (diamondback moth) in cabbage leaves assessed as mortality at 0.125 mg/l at 25 +/-1 degC treated for 3 secs before larva infestation measured after 2 days by leaf-dip method. The following applies: 48 h. The method, boiled down:
(§2)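 Greenhouse-reared diamondback moth larvae tested by leaf-dip method at 25 ± 1 °C. Test solution made at 200 mg/L, then diluted with distilled water to working concentrations. Mortality scored dead/alive, corrected with Abbott's formula and expressed on a 0–100 scale.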

Experiment [8] has as its system Plutella xylostella. Put plainly: Insecticidal activity against second-instar larval stage of Plutella xylostella (diamondback moth) in cabbage leaves assessed as mortality at 0.25 mg/l at 25 +/-1 degC treated for 3 secs before larva infestation measured after 2 days by leaf-dip method. The note with it: 48 h. A digest of the protocol:
as §2

Experiment [9] has as its system Plutella xylostella. Put plainly: Insecticidal activity against second-instar larval stage of Plutella xylostella (diamondback moth) in cabbage leaves assessed as mortality at 0.5 mg/l at 25 +/-1 degC treated for 3 secs before larva infestation measured after 2 days by leaf-dip method. The following applies: 48 h. A digest of the protocol: as §2
The test system of experiment [10] is Plutella xylostella. Put plainly: Insecticidal activity against second-instar larval stage of Plutella xylostella (diamondback moth) in cabbage leaves assessed as mortality at 1 mg/l at 25 +/-1 degC treated for 3 secs before larva infestation measured after 2 days by leaf-dip method. The following applies: 48 h. The method, boiled down:
as §2

The test system of experiment [11] is Plutella xylostella. Put plainly: Insecticidal activity against second-instar larval stage of Plutella xylostella (diamondback moth) in cabbage leaves assessed as mortality at 2.5 mg/l at 25 +/-1 degC treated for 3 secs before larva infestation measured after 2 days by leaf-dip method. The following applies: 48 h. The method, boiled down:
as §2

Experiment [12] concerns Plutella xylostella. Put plainly: Insecticidal activity against second-instar larval stage of Plutella xylostella (diamondback moth) in cabbage leaves assessed as mortality at 5 mg/l at 25 +/-1 degC treated for 3 secs before larva infestation measured after 2 days by leaf-dip method. The note with it: 48 h. The method, boiled down:
as §2

The subject of experiment [13] is Plutella xylostella. Put plainly: Insecticidal activity against second-instar larval stage of Plutella xylostella (diamondback moth) in cabbage leaves assessed as mortality at 10 mg/l at 25 +/-1 degC treated for 3 secs before larva infestation measured after 2 days by leaf-dip method. The following applies: 48 h. The method, boiled down: as §2
In experiment [14] the test system is Plutella xylostella. Put plainly: Insecticidal activity against second-instar larval stage of Plutella xylostella (diamondback moth) in cabbage leaves assessed as mortality at 20 mg/l at 25 +/-1 degC treated for 3 secs before larva infestation measured after 2 days by leaf-dip method. The following applies: 48 h. The method, boiled down: as §2
Experiment [15] deals with Mythimna separata. Put plainly: Insecticidal activity against fourth-instar larval stage of Mythimna separata (Oriental armyworm) in compound pretreated Zea mays L. Tangyu 10 leaves assessed as mortality at 2.5 mg/l at 25 +/-1 degC after 2 days. A digest of the protocol:
as §1

Experiment [16] has as its system Plutella xylostella. Put plainly: Insecticidal activity against second-instar larval stage of Plutella xylostella (diamondback moth) in cabbage leaves assessed as mortality at 25 +/-1 degC treated for 3 secs before larva infestation measured after 2 days by leaf-dip method. The following applies: 48 h. The method, boiled down: as §2

In brackets after ≈: the same amount, converted by molar mass.

Here are results for three compounds from ChEMBL document CHEMBL3045285, “Synthesis and insecticidal activities of novel anthranilic diamides containing modified N-pyridylpyrazoles” (2010).

By mortality is commonly meant the percentage killed. For the compound `CNC(=O)c1cc(Cl)cc(C)c1NC(=O)c1cc(CN=[N+]=[N-])nn1-c1ncccc1Cl`, the mortality at 5 µg/mL in the experiment with Mythimna separata [1] and with Plutella xylostella [12] was 100% throughout. In addition, the mortality at 10 µg/mL with Mythimna separata [2] and in the experiment with Plutella xylostella [13] was 100% in each case. Further, the mortality at 20 µg/mL with Mythimna separata [3] and in the experiment with Plutella xylostella [14] was 100% in each case. Moreover, the mortality at 50 µg/mL with Mythimna separata [4] is 100%. Besides, the mortality at 100 µg/mL in the experiment on Mythimna separata [5] worked out at 100%. In addition, the mortality at 200 µg/mL in the experiment on Mythimna separata [6] worked out at 100%. The mortality at 0.125 µg/mL with Plutella xylostella [7] was determined as 45%. Further, the mortality at 0.25 µg/mL with Plutella xylostella [8] worked out at 75%. Also, in the experiment with Plutella xylostella [9], the mortality at 0.5 µg/mL is 100%. The mortality at 1 µg/mL in the experiment with Plutella xylostella [10] came out at 100%. Further, the figures for the mortality at 2.5 µg/mL with Plutella xylostella [11] and in the experiment on Mythimna separata [15] were 100% and 40%, respectively.
Turning to `CNC(=O)c1cc(C(=O)Nc2c(C)cc(Cl)cc2C(=O)NC(C)(C)C)n(-c2ncccc2Cl)n1`, the values for the mortality at 5 µg/mL in the experiment on Mythimna separata [1] and in the experiment on Plutella xylostella [12] were 40% and 100%, respectively. Also, the mortality at 10 µg/mL in the experiment on Mythimna separata [2] and with Plutella xylostella [13] was 100% each time. Moreover, the mortality at 20 µg/mL with Mythimna separata [3] and in the experiment on Plutella xylostella [14] was 100% throughout. The mortality at 50 µg/mL in the experiment on Mythimna separata [4] was found to be 100%. The mortality at 100 µg/mL in the experiment on Mythimna separata [5] turned out to be 100%. Further, the mortality at 200 µg/mL with Mythimna separata [6] was 100%. The mortality at 0.125 µg/mL in the experiment with Plutella xylostella [7] came to 0%. The mortality at 0.25 µg/mL in the experiment with Plutella xylostella [8] was determined as 30%. In addition, the mortality at 0.5 µg/mL in the experiment with Plutella xylostella [9] was determined as 85%. Also, in the experiment with Plutella xylostella [10], the mortality at 1 µg/mL amounted to 100%. In addition, the mortality at 2.5 µg/mL with Plutella xylostella [11] was 100%.
What is called LC50 is the concentration that kills 50% of the test population. For the compound `CNC(=O)c1cc(Cl)cc(C)c1NC(=O)c1cc(Br)nn1-c1ncccc1Cl` [CHLORANTRANILIPROLE], the mortality at 5 µg/mL in the experiment with Mythimna separata [1] and with Plutella xylostella [12] was 100% throughout. Moreover, the mortality at 10 µg/mL in the experiment with Mythimna separata [2] and in the experiment with Plutella xylostella [13] was 100% throughout. The mortality at 20 µg/mL in the experiment with Mythimna separata [3] and in the experiment on Plutella xylostella [14] was 100% in each case. In the experiment with Mythimna separata [4], the mortality at 50 µg/mL amounted to 100%. For the same compound, the mortality at 100 µg/mL in the experiment on Mythimna separata [5] was 100%. Also, the mortality at 200 µg/mL with Mythimna separata [6] came to 100%. Further, the LC50 with Plutella xylostella [16] came to 3.8 µg/mL (≈ 7.87 µM). For the same compound, the mortality at 0.125 µg/mL in the experiment with Plutella xylostella [7] amounted to 100%. The mortality at 0.25 µg/mL in the experiment with Plutella xylostella [8] turned out to be 100%. The mortality at 0.5 µg/mL in the experiment on Plutella xylostella [9] came to 100%. Moreover, in the experiment on Plutella xylostella [10], the mortality at 1 µg/mL was 100%. The mortality at 2.5 µg/mL in the experiment with Plutella xylostella [11] and with Mythimna separata [15] was 100% in each case.
